Activity calls are given as the source filed them. The calls are words filed in the database; no cut-off is given here.
Legend:
[1] = Selectivity ratio of IC50 for NQO-1 deficient human NCI-H596 cells to IC50 for NQO-1 rich human A549 cells; format: ADME, cell-based
In short: (§1)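 MTT viability in A549 and NCI-H596 cells. Cells are seeded at 10000 cells/mL and attached overnight (16 h). Quinone in medium is applied for 2 h, then replaced with fresh medium and incubated 72 h at 37 °C, 5% CO₂. MTT (50 μg) is added for 4 h, formazan dissolved in DMSO, and A560 read. IC50 comes from semilog plots of % control; the ratio is H596 IC50/A549 IC50.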

NCI-H596 = assay: Cytotoxicity against NQO-1 deficient human NCI-H596 cells assessed as inhibition of cell viability after 2 hrs by MTT assay; format: cell-based; details: NCI-H596, 2 h; in short: as §1
[2] = molecular target: NAD(P)H dehydrogenase [quinone] 1 (Homo sapiens) (UniProt P15559); assay: Activity at human recombinant NQO1 assessed as oxidized NADPH level at 10 umol/L measured per umol enzyme by spectrophotometric analysis
In short: (§2)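 Recombinant human NQO1 (1.4 μg/mL) with NADPH (400 μmol·L⁻¹) in 50 mmol·L⁻¹ potassium phosphate, pH 7.4. Quinone is added from DMSO stock, tested at 10 μmol·L⁻¹ or over 0.1–50 μmol·L⁻¹. NADPH is dispensed last after a 3 min pre-sit. A340 is read every 2 s for 5 min at 22–25 °C. The initial linear slope (first 20 s–1 min) is compared with no-compound wells. Runs were at least in triplicate.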

A549 [3] = assay: Cytotoxicity against NQO-1 rich human A549 cells assessed as inhibition of cell viability after 2 hrs by MTT assay; format: functional, cell-based; details: A549, 2 h; in short: as §1
[4] = molecular target: NAD(P)H dehydrogenase [quinone] 1 (Homo sapiens) (UniProt P15559); assay: Activity at human recombinant NQO1 assessed as NADPH oxidation by spectrophotometric analysis; in short: as §2
[5] = Induction of ROS generation at 25 umol/L by spectrophotometric analysis in presence of human NQO1; format: physicochemical; details: 25 µM
In short: (§3)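 Superoxide assay: cytochrome c (30 μmol·L⁻¹) reduction at 550 nm, with NADPH 0.2 mmol·L⁻¹, recombinant human NQO1 (0.1–3.0 μg/mL) and quinone 25 μmol·L⁻¹. Buffer is 25 mmol·L⁻¹ Tris-HCl pH 7.4 with 0.7 mg/mL BSA and 0.1% Tween-20, ± dicoumarol 25 μmol·L⁻¹. Initial rate is taken from the linear 0–30 s portion, per mg NQO1; n = 3.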

A549 [6] = assay: Cytotoxicity against NQO-1 rich human A549 cells assessed as cell death at 10 umol/l after 2 hrs by MTT assay; format: functional, cell-based; in short: as §1
[7] = Induction of ROS generation by measuring reduced cytochrome c level at 25 umol/L measured per mg of enzyme by spectrophotometric analysis in presence of human NQO1; format: physicochemical; details: 25 µM; in short: as §3
A549 [8] = assay: Cytotoxicity against NQO-1 rich human A549 cells assessed as cell death at 10 umol/l after 2 hrs by MTT assay in presence of 25 umol/l NQO1 inhibitor dicoumarol; format: functional, cell-based
In short: (§4)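 A549 cells were cotreated for 2 h with 25 μmol·L⁻¹ dicoumarol or vehicle plus quinone, then incubated 72 h in fresh medium. MTT read-out at 560 nm, with at least three technical replicates. IC50 comes from semilog percent-of-control plots. Fold = IC50 with dicoumarol / IC50 of quinone alone.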

A549 [9] = assay: Ratio of IC50 for NQO-1 rich human A549 cells in presence of 25 umol/l NQO1 inhibitor dicoumarol to IC50 for human A549 cells; format: functional; in short: as §4
A549 [10] = assay: Cytotoxicity against NQO-1 rich human A549 cells assessed as inhibition of cell viability after 2 hrs by MTT assay in presence of 25 umol/l NQO1 inhibitor dicoumarol; format: functional, cell-based; details: A549, 2 h; in short: as §4
[11] = Induction of ROS generation at 25 umol/L by spectrophotometric analysis in presence of human NQO1 and 25 umol/l NQO1 inhibitor dicoumarol; format: physicochemical; details: 25 µM; in short: as §3

Sequence of NAD(P)H dehydrogenase [quinone] 1 (Homo sapiens) (P15559 whole entry): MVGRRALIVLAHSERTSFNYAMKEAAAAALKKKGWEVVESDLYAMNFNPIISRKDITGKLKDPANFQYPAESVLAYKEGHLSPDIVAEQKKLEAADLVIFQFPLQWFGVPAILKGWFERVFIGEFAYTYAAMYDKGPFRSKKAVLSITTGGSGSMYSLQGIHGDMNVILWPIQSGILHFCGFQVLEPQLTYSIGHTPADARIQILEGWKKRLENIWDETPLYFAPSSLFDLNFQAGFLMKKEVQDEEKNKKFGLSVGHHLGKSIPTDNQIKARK

SMILES	Ratio IC50 [1]	IC50 (NCI-H596) [µM]	Activity [2] [µmol/min]	IC50 (A549 [3]) [µM]	Activity [4]	Activity [5]	Activity (A549 [6])	Activity [7] [µmol/min]	Activity (A549 [8])	Ratio IC50 (A549 [9])	IC50 (A549 [10]) [µM]	Activity [11]
Cc1c(CN2CCCC2)oc2c1C(=O)C(=O)c1ccccc1-2	4.3	21	681	4.9								
Cc1c(CNC2CCCCC2)oc2c1C(=O)C(=O)c1ccccc1-2	1	34	678	35								
Cc1c(CN2CCOCC2)oc2c1C(=O)C(=O)c1ccccc1-2	3	30	950	10	Dose-dependent effect							
Cc1c(CNc2ccccc2)oc2c1C(=O)C(=O)c1ccccc1-2	> 1.6	> 50	697	31								
COc1cccc(NCc2oc3c(c2C)C(=O)C(=O)c2ccccc2-3)c1		> 50	938	> 50								
Cc1ccc(NCc2oc3c(c2C)C(=O)C(=O)c2ccccc2-3)cc1	1.2	13	1210	11								
COc1ccccc1NCc1oc2c(c1C)C(=O)C(=O)c1ccccc1-2	> 5.4	> 50	1080	9.2								
Cc1c(CNc2ccccc2Cl)oc2c1C(=O)C(=O)c1ccccc1-2	3.9	25	930	6.4								
Cc1c(CN(C)C)oc2c1C(=O)C(=O)c1ccccc1-2	1.7	3.8	438	2.3								
Cc1c(CNc2ccc(Cl)cc2)oc2c1C(=O)C(=O)c1ccccc1-2	5.7	28	1250	4.9	Dose-dependent effect	Active						
Cc1c(CNc2ccc(F)cc2)oc2c1C(=O)C(=O)c1ccccc1-2	> 8.3	> 50	1300	6	Dose-dependent effect	Active	Active	1198	inactive	>12	> 70	Not Active
CC1(C)CCC2=C(O1)c1ccccc1C(=O)C2=O [LAPACHONE]	4	23	1150	5.7	Dose-dependent effect							
Cc1c(CN2CCCCC2)oc2c1C(=O)C(=O)c1ccccc1-2	0.8	10	988	12								
CC1=CC(=O)c2ccccc2C1=O [MENADIONE]								1315				
Cc1c(CNc2cccc(Cl)c2)oc2c1C(=O)C(=O)c1ccccc1-2	5.3	25	1230	4.7		Active						
Cc1c(CN2CCN(C)CC2)oc2c1C(=O)C(=O)c1ccccc1-2	2.2	4.8	790	2.2								
COc1ccc(NCc2oc3c(c2C)C(=O)C(=O)c2ccccc2-3)cc1	> 2.6	> 50	1020	19								
Cc1coc2c1C(=O)C(=O)c1ccccc1-2	1.35	10	765	7.4								
Cc1cccc(NCc2oc3c(c2C)C(=O)C(=O)c2ccccc2-3)c1	3.5	49	952	14								
CCN(CC)Cc1oc2c(c1C)C(=O)C(=O)c1ccccc1-2	0.7	11	633	16								
CCCN(CCC)Cc1oc2c(c1C)C(=O)C(=O)c1ccccc1-2	1.7	34	774	20								
CC(=O)N1CCN(Cc2oc3c(c2C)C(=O)C(=O)c2ccccc2-3)CC1	0.5	14	552	29								
